In ChEMBL document CHEMBL4715924, “Virtual Screening Approach to Identifying a Novel and Tractable Series of Pseudomonas aeruginosa Elastase Inhibitors” (ACS Med Chem Lett, 2021):
pIC50, pKi: −log10 of the molar value.

Assays:
[1] = molecular target: T1, Angiotensin-converting enzyme (Oryctolagus cuniculus, UniProt P12822); experiment: Inhibition of rabbit ACE using Abz-FRK(DNP)-P as substrate measured for every 30 sec for 5 mins by UV-fluorescence based assay
T1 sequence (P12822 whole entry): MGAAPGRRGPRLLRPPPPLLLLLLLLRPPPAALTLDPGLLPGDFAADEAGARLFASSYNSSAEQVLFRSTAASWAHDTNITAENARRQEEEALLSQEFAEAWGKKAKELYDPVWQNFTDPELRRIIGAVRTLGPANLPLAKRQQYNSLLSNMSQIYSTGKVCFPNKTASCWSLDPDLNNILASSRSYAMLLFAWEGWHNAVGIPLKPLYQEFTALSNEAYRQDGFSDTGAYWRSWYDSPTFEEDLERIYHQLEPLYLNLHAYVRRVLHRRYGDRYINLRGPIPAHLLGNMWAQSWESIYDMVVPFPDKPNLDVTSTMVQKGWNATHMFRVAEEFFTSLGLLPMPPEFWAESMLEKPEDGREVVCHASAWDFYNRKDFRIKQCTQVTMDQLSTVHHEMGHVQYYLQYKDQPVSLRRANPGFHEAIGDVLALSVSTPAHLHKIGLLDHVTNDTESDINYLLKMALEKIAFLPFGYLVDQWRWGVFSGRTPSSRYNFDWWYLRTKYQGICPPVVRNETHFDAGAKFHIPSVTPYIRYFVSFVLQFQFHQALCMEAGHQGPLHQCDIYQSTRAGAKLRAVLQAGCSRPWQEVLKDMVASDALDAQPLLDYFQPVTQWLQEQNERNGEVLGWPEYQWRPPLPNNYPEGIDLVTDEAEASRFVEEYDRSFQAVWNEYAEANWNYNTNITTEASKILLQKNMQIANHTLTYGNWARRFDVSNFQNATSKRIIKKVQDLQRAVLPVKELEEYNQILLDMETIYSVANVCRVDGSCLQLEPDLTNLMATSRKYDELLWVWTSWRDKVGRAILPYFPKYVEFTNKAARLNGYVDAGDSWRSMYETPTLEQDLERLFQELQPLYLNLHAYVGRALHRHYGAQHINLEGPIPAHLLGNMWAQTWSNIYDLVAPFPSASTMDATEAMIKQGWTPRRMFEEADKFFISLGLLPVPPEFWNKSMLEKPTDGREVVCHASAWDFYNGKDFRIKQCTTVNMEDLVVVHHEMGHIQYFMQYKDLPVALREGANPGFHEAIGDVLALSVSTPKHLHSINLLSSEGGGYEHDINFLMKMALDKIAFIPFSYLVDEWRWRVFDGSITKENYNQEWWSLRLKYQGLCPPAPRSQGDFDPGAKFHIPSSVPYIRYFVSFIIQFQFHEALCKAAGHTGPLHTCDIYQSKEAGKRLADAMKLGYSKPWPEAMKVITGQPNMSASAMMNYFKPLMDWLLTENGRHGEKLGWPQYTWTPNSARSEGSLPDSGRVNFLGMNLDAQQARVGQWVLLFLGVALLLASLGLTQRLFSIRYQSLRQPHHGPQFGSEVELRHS

[2] = tested on: Pseudomonas aeruginosa PAO1; experiment: Inhibition of Pseudomonas aeruginosa PAO1 LasB using ECR as substrate assessed as reduction in elastin hydrolysis at 25 uM incubated for 16 hrs by congo-red dye based spectrophotometry relative to control
Summary of the method: (§1)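 The enzyme source was LasB secreted into P. aeruginosa culture supernatant, with elastin congo-red as substrate. Elastin degradation releases congo-red dye into the supernatant, which is quantified spectrophotometrically.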

[3] = Inhibition of Pseudomonas aeruginosa LasB using Abz-Ala-Gly-Leu-Ala-p-Nitro-Benzyl-Amide as substrate measured for every 60 sec for 30 mins by UV-fluorescence based assay
Summary of the method: (§2)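 Purified LasB enzyme in a fluorometric inhibition assay adapted from a published method. Compounds were screened at a single concentration of 30 μM (follow-ups in duplicate), and selected compounds were retested over 0.4–200 μM in dose–response. A modified version added 0.01% Triton X-100 to the assay buffer.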

[4] = tested on: Pseudomonas aeruginosa PAO1; experiment: Inhibition of Pseudomonas aeruginosa PAO1 LasB using ECR as substrate assessed as reduction in elastin hydrolysis at 50 uM incubated for 16 hrs by congo-red dye based spectrophotometry relative to control; summary of the method: as §1
Collagenase 3 = Collagenase 3 (Homo sapiens, UniProt P45452); experiment: Inhibition of human MMP13
[5] = molecular target: 72 kDa type IV collagenase (Homo sapiens, UniProt P08253); experiment: Inhibition of human MMP2
Chain of 72 kDa type IV collagenase (P08253 whole entry): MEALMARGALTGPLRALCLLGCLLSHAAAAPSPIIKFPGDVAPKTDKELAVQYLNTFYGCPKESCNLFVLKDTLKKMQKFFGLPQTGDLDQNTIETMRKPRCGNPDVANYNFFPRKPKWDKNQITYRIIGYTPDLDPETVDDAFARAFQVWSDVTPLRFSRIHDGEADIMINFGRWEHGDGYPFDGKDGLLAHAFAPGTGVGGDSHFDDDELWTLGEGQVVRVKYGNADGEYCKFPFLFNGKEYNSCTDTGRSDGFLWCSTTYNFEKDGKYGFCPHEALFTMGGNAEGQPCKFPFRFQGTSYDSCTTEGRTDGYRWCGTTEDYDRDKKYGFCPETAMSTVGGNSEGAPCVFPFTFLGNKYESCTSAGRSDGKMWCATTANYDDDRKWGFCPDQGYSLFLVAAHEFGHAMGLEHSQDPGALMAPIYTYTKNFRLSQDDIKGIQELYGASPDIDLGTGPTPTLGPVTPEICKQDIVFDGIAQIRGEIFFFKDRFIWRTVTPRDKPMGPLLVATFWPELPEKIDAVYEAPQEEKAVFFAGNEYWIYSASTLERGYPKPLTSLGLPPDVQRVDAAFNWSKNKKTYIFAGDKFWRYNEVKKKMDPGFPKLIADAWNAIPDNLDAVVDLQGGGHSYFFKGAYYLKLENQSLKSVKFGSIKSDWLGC

[6] = tested on: ACE (off-target) relative to Pseudomonas aeruginosa PAO1 LasB; experiment: Selectivity index, ratio of Ki for rabbit ACE to Ki for Pseudomonas aeruginosa PAO1 LasB; type: toxicity; settings: read-out: Ratio Ki
Interstitial collagenase = molecular target: T2, Interstitial collagenase (Homo sapiens, UniProt P03956); experiment: Inhibition of human MMP1
T2 sequence (P03956 whole entry): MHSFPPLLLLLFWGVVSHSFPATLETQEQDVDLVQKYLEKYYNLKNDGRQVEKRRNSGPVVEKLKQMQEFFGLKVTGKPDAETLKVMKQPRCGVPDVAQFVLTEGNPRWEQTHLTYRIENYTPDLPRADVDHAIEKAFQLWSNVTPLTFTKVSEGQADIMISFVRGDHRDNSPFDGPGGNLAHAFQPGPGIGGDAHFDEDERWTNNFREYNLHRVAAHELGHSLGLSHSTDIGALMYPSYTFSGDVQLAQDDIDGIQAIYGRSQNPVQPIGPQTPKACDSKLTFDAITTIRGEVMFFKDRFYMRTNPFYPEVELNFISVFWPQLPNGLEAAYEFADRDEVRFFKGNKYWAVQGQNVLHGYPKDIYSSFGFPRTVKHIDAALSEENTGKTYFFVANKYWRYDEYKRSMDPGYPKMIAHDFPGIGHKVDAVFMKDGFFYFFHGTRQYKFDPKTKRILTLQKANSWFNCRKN

[7] = Inhibition of Pseudomonas aeruginosa LasB using Abz-Ala-Gly-Leu-Ala-p-Nitro-Benzyl-Amide as substrate by micro-titer based fluorimetric assay; summary of the method: as §2

SMILES | pKi [1] | inhibition [2] | pKi [3] | inhibition [4] | pIC50 (Collagenase 3) | pIC50 [5] | selectivity ratio [6] | pIC50 (Interstitial collagenase) | pKi [7]
O=C(O)CC1(C(=O)NCc2nccs2)Cc2ccccc2C1 | < 4.24 | 55% | 6.21 | 65% | – | – | – | – | –
Cn1c(CNC(=O)C2(CC(=O)O)Cc3ccccc3C2)cc2ccccc21 | < 4.24 | 51% | 6.16 | 60% | – | – | – | – | –
O=C(O)CC1(C(=O)NCc2cc3ccccc3[nH]2)Cc2ccccc2C1 | < 4.24 | 35% | 5.97 | 49% | – | – | – | – | –
Cc1ccc2oc(CNC(=O)CC3(C(=O)O)Cc4ccccc4C3)cc2c1 | < 4.24 | – | < 4.04 | 2% | – | – | – | – | –
O=C(O)CC1(C(=O)NCCc2nc3ccccc3s2)Cc2ccccc2C1 | < 4.24 | 11% | 4.98 | 21% | – | – | – | – | –
C[C@H](NC(=O)C1(CC(=O)O)Cc2ccccc2C1)c1cc2ccccc2o1 | < 4.24 | 37% | 5.49 | 47% | – | – | – | – | –
Cc1ccccc1OCC(=O)N(CCC(=O)O)Cc1cccc(F)c1F | < 4.24 | – | 5.16 | – | – | – | – | – | –
Cn1c(CNC(=O)C2(CC(=O)O)Cc3ccccc3C2)nc2ccccc21 | 4.74 | 21% | 4.90 | 32% | – | – | – | – | –
O=C(O)CC1(C(=O)NCCc2cc3ccccc3s2)Cc2ccccc2C1 | 4.39 | 18% | 5.31 | 28% | – | – | – | – | –
O=C(O)CC1(C(=O)NCc2c[nH]c3ccccc23)Cc2ccccc2C1 | < 4.24 | 23% | 5.45 | 35% | – | – | – | – | –
Cn1cc(CNC(=O)CC2(C(=O)O)Cc3ccccc3C2)cn1 | < 4.24 | – | < 4.04 | 8% | – | – | – | – | –
Cn1cc(CNC(=O)C2(CC(=O)O)Cc3ccccc3C2)cn1 | < 4.24 | – | 5.39 | 42% | – | – | – | – | –
O=C(O)CC1(C(=O)NCc2ncc(-c3ccccc3)s2)Cc2ccccc2C1 | < 4.24 | 42% | 5.92 | 54% | – | – | – | – | –
O=C(CC1(C(=O)O)Cc2ccccc2C1)NCc1ccc2ccccc2n1 | – | – | 4.12 | 7% | – | – | – | – | –
O=C(O)CC1(C(=O)NCc2cc3ccccc3s2)Cc2ccccc2C1 | < 4.24 | 47% | 6.21 | 57% | – | – | – | – | –
O=C(O)CC1(C(=O)NCc2cc3ccccc3o2)Cc2ccccc2C1 | < 4.24 | 45% | 5.85 | 54% | – | – | – | – | –
O=C(O)CC1(C(=O)NCc2nc3ccccc3s2)Cc2ccccc2C1 | < 4.24 | 69% | 6.80 | 79% | < 5.00 | < 5.00 | > 356 | < 5.00 | –
Cc1cc(Br)ccc1C(=O)NC1=NC(=O)CN1 | < 4.24 | – | 4.74 | – | – | – | – | – | –
O=C(O)CC1(C(=O)NCc2nc3ccccc3[nH]2)Cc2ccccc2C1 | < 4.24 | 11% | 4.67 | 20% | – | – | – | – | –
CC(NC(=O)CC1(C(=O)O)Cc2ccccc2C1)c1cc2ccccc2o1 (racemic) | < 4.24 | – | 4.83 | 22% | – | – | – | – | –
O=C(O)CC1(C(=O)NCCc2cc3ccccc3[nH]2)Cc2ccccc2C1 | < 4.24 | 18% | 5.36 | 25% | – | – | – | – | –
O=C(O)CC1(C(=O)NCc2ccc3ccccc3n2)Cc2ccccc2C1 | < 4.24 | – | 6.21 | 63% | – | – | – | – | –
O=C(O)CC1(C(=O)NCc2nc(-c3ccccc3)cs2)Cc2ccccc2C1 | < 4.24 | 68% | 6.92 | 76% | < 5.00 | < 5.00 | > 356 | < 5.00 | –
Cc1ccc2oc(CNC(=O)C3(CC(=O)O)Cc4ccccc4C3)cc2c1 | < 4.24 | – | 6.35 | 60% | – | – | – | – | –
O=C(O)CC1(C(=O)NCc2coc3ccccc23)Cc2ccccc2C1 | 4.50 | 41% | 5.72 | 51% | – | – | – | – | –
C[C@@H](NC(=O)C1(CC(=O)O)Cc2ccccc2C1)c1cc2ccccc2o1 | < 4.24 | 33% | 5.64 | 44% | – | – | – | – | –
O=C(O)CC1(C(=O)NCc2ccccc2)Cc2ccccc2C1 | < 4.24 | 43% | 5.76 | 54% | – | – | – | – | –
NC(=O)[C@H](Cc1ccc(O)cc1)NC(=O)[C@H](Cc1ccccc1)NC(=O)CS | – | – | – | – | – | – | – | – | 7.39
O=C(O)CC1(C(=O)NCCc2nc3ccccc3[nH]2)Cc2ccccc2C1 | < 4.24 | 11% | 4.87 | 18% | – | – | – | – | –
O=C(O)CC1(C(=O)NCCc2cc3ccccc3o2)Cc2ccccc2C1 | < 4.24 | 16% | 5.25 | 25% | – | – | – | – | –
